# Screening results: PubChem BioAssay, Broad Institute
# This is a sample that favours compounds with a hit; in the whole collection about 3.5% have one here.
# esBAF inh = Bmi1 luciferase reporter increase in mESCs, primary screen, esBAF inhibitor project, mouse ES cells, Bmi1 luciferase knock-in, single point. 24 h; 100% = twice the neutral-well signal. reporter increase, % at 12.5 µM. 2% of 350,000 active; in the data active = activation above about 40%; inconclusive = no clear call, values can overlap the other calls;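 also: 0% = median of the plate's neutral control wells and 100% = double that signal; a rise in the Bmi1 reporter signal indicates esBAF inhibition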
# Cneo AK release = Cryptococcus neoformans cell lysis inducers, primary screen, AK release luminescence, single concentration; 0.2% of 360,000 active; C. neoformans lysis, adenylate kinase release luminescence, 4 h; normalised: neutral wells 0, clomiphene wells 100; lysis activity, % at 15 µM;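 active = mean lysis activity across replicates of at least 80%, whatever share of replicates individually reach that level; inactive = mean lysis activity below 80%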
#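 Assay system: C. neoformans cells. Amount: yeast cell density of 5 × 10^6 cells/mL. Technique: AK luminescence. Buffer or medium: YPD. Times: static 4 h at 37 °C with compound, 1 h detection. Dosing: single-point compound dose. Read-out: lysis from increased AK signal.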
# Wnt bcat act = Wnt/beta-catenin pathway activators, primary screen, cell-based, plate reader, single point; activation, % at 9.35 µM; 1.2% of 300,000 active; Wnt/beta-catenin reporter cell assay, activator; in the data active = activation above about 30%, passing the limit was not always enough; inconclusive = no clear call, values can overlap the other calls;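 also: 0% = neutral control wells and 100% = positive control wells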
# ERAP1 HTS inh = human ERAP1 aminopeptidase inhibitors, primary screen, biochemical, single point, plate reader; Endoplasmic reticulum aminopeptidase 1 (Homo sapiens), Q9NZ08; recombinant ERAP1, Leu-AMC fluorescence, 60 min; inhibition, % at 10.7 µM; 0.15% of 340,000 active;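 active = mean replicate inhibition of at least 30%, or all replicates individually reaching that 30% level; inactive = mean below 30% and not every replicate reaching it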;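 also: 0% = neutral control wells and 100% = L-leucinethiol positive control wells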
# Env fusion inh = inhibitors of HIV-1 Env-driven cell-cell fusion, primary screen, HeLa-JRFL effector, CEM21 target cells, luciferase; inhibition, % at 12.3 µM; 1.1% of 360,000 active;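 active = mean replicate inhibition score of at least 50 and every replicate individually at or above 50; inconclusive = only one of the two criteria met; inactive = mean below 50 and not all replicates reaching 50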;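 also: 0% = plate neutral controls and 100% = maraviroc near 300 nM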
# MITF TRPM1 HTS = activators of MITF-driven TRPM1 promoter reporter, primary screen, cell-based, SK-MEL-5, luciferase, single point; SK-MEL-5 TRPM1-promoter luciferase, 24 h; % of positive control, neutral wells = 0; activation, % at 12.5 µM; 0.75% of 300,000 active; AID 588334, 2011;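 active = mean activation of at least 80% with every replicate also reaching 80%; inconclusive = mean reaches 80% but some replicate falls short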;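 also: 0% = neutral control wells and 100% = parthenolide positive control wells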
# An asterisk follows results filed as active; ? = inconclusive; nt = no result given; [ ] = remark or other dose.
SMILES,esBAF inh,Cneo AK release,Wnt bcat act,ERAP1 HTS inh,Env fusion inh,MITF TRPM1 HTS
O=C1CS/C(=N/N=C/c2c[nH]c3ccccc23)N1,nt,1,0,1,-27,nt
CN(C)c1nc2c(N)ncnc2n1C1OC(CO)C(O)C1O (centres undefined),0,-2,-4,4,7,9
COC(=O)[C@]12C[C@H](CC(=O)NCc3ccc(OC)c(OC)c3)C(=O)N(CCC3=CCCCC3)C1=C[C@H](C(C)(C)C)O[C@@H]2C,nt,nt,-16,-2,82*,nt
CCOC(=O)C1=C(C(=O)OCC)C2N(Cc3ccc(Br)cc3)c3ccccc3[C@@]23C[C@@H](C(=O)OC)N(S(=O)(=O)c2cccs2)C3=N1 (some centres undefined),nt,nt,0,-1,59*,nt
CN(CCCC(=O)Nc1ccncc1)S(=O)(=O)c1ccc(Cl)cc1,6,0,-6,nt,66*,-7
O=C(NCc1ccc2c(c1)OCO2)c1cc2c(s1)CSC2,0,3,-5,1,61*,-7
O=C(CCN1CCCCC1)NCC[C@H]1CC[C@H](NC(=O)Nc2ccc(Cl)cc2)[C@H](CO)O1,6,2,nt,-2,-3[16.7 µM],nt
Cc1cccc(CSC(Nc2ccc(F)cc2)=C(C#N)C#N)c1,nt,nt,nt,nt,19,-15
Cc1nc2c(-c3ccccc3)c(C)[nH]n2c(=O)c1Cc1ccccc1,nt,nt,-2,-3,15,-12
COc1ccc(Oc2nccc(-c3ccc(F)cc3)c2C#N)cc1,36,1,nt,nt,nt,34
CCCCNC(=O)CSc1nc2ccc(N3CCOCC3)cc2c(=O)n1Cc1ccc(OC)cc1,64*,0,15,0,3,48
CO[C@H]1CN(C)C(=O)c2cc(NS(=O)(=O)CC(F)(F)F)ccc2OC[C@H](C)N(Cc2cccnc2)C[C@@H]1C,5,103*,nt,0,nt,nt
Fc1ccc(-c2cc3nc4c(c(N5CCOCC5)n3n2)CCCC4)cc1,53*,-2,9,3,nt,29
OC(c1ccc(F)c(F)c1)c1nc(-c2ccc3ccccc3c2)cs1 (centres undefined),68*,11,-3,5,-36,nt
Cn1c2ccccc2c(=O)c2ccc(NCCc3cccs3)cc21,?,-8,?,0,-314,95*
Cc1ccnc(NC(=O)CCNC(=O)c2ccc(Br)cc2)c1,25,-2,3,3,57*,nt
C[C@@H]1CN([C@H](C)CO)S(=O)(=O)c2ccc(C#Cc3ccccn3)cc2O[C@H]1CN(C)Cc1ccccc1,10,91*,nt,-1,3[16.7 µM],nt
COc1cccc(-c2cc3onc(-c4ccccc4)c3c(=O)n2C)c1,-17,-6,38*,3,-109,63
COc1ccc(Cl)cc1-c1cc(C(=O)Nc2ccc(C)c(NS(C)(=O)=O)c2)[nH]n1,-3,1,0,14,16,nt
O=C(Nc1ccc(F)cc1F)N1CCCN(c2ccc(C(F)(F)F)cn2)CC1,-6,nt,0,nt,10,nt
C[C@@H]1CN([C@@H](C)CO)C(=O)c2cc(-c3ccc(C#N)cc3)cnc2O[C@@H]1CN(C)CC1CC1,3,nt,nt,nt,7[16.7 µM],nt
CC(=O)NC(c1cccc(F)c1)c1nc(-c2cc3ccccc3o2)cs1 (centres undefined),1,3,-1,-6,-125,nt
COCC(=O)N1[C@H](C#N)[C@H](c2ccc(-c3cccnc3)cc2)[C@@H]1CO,-4,-1,nt,0,nt,nt
CCCNC(=O)Nc1ccc2c(c1)C(=O)N(C)[C@H]1CC[C@H](CC(=O)O)O[C@H]1CO2,-7,-2,nt,nt,15[16.7 µM],nt
C[C@@H]1CN([C@@H](C)CO)C(=O)c2cccc(NC(=O)c3cnccn3)c2O[C@H]1CN(C)Cc1ccc(Cl)c(Cl)c1,5,47,nt,32*,63*[16.7 µM],nt
COc1ccc(-c2noc(-c3ccc(Br)o3)n2)cc1OC,54*,-1,7,nt,-109,nt
Cc1cc2oc(=O)cc(CN3CCC(C)CC3)c2cc1C,41*,0,5,1,1,68
COCCn1nnnc1CN(Cc1cccnc1)Cc1cc2cc(OC)ccc2[nH]c1=O,-1,2,-1,nt,nt,0
Cc1ccc2oc(C(=O)N3CCN(c4cccc(C)n4)CC3)c(C)c2c1,26,0,3,-2,-9,18
O=C(CCCOc1ccccc1)N1CCN(c2ccccc2)CC1,28,7,nt,nt,nt,57
